M5 PAM = potentiates acetylcholine response at human M5 receptor; P08912; CHO-K1 hM5, Fluo-8 calcium, ACh EC20 PAM; 0% = ACh EC20, 100% = ACh EC100; 360,000 compounds, 0.3% hits; activation, % at 3 µM;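 active means activation above the run cutoff, the mean activation of all test compounds plus 3 SD, cut at about 18% in these data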
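Assay system: CHO-K1 hM5 cells. Also added: acetylcholine at EC20 concentration, added after compound. Dosing: 3 µM, single dose. Times: compound preincubation 140 s before EC20 acetylcholine addition. Signal: Fluo-8 calcium fluorescence. Measure: % activation relative to EC20 and EC100 ACh responses. Repeats: singlicate, one well per test compound.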
M5 antag = blocks acetylcholine activation of human M5 receptor; P08912; CHO-hM5 cells, Fluo-8 calcium fluorescence, ACh EC80; inhibition, % at 3 µM; 360,000 compounds, 0.59% hits; AID 624040;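 active means inhibition above a per-plate cutoff, the mean of that plate's test compounds plus 3 SD, cut at about 27% in these data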;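 further: 0% = acetylcholine EC80 with DMSO and 100% = DMSO without agonist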
CHRM4 PAM = CHRM4 positive allosteric modulation; CHO-K1 hM4/Gqi5, Fluo-8 calcium fluorescence, ACh EC20; 0% = ACh EC20, 100% = maximal ACh; activation, % at 3 µM; 360,000 compounds, 0.4% hits;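 active means activation above its plate's cutoff, the mean activation of sample wells plus 3 SD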
CHRM4 antagonist = blocks acetylcholine activation of human M4 receptor. P08173. CHO-hM4 cells, ACh EC80, Fluo-8 calcium fluorescence. inhibition, % at 3 µM. 360,000 compounds, 0.73% hits;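 active means inhibition above its plate's cutoff, the mean inhibition of sample wells plus 3 SD, cut at about 27% in these data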;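 further: 0% = acetylcholine EC80 with DMSO and 100% = DMSO without agonist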
CHRM5 agonist = agonists of human muscarinic M5 receptor (CHRM5) | P08912 | CHO-K1 hM5 cells, Fluo-8 calcium fluorescence; 0% DMSO wells, 100% maximal acetylcholine response | activation, % at 3 µM | 360,000 compounds, 0.19% hits | AID 624037;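 active means activation above the run's mean over test compounds plus 3 SD, cut at about 23% in these data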;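 further: signal is peak over basal fluorescence ratio across the kinetic read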
M4 ag = agonists of human muscarinic M4 receptor (CHRM4) | CHO-K1 hM4/Gqi5, Fluo-8 calcium fluorescence; vehicle 0%, full acetylcholine response 100% | activation, % at 3 µM | 360,000 compounds, 0.14% hits;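 active means activation above the run mean over all test wells plus 3 SD, cut at about 32% in these data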;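 further: peak over basal fluorescence ratio per well then scaled between controls; 0% = DMSO wells and 100% = acetylcholine at EC100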
Starred values were filed as active, the others as inactive. This is a sample that favours compounds with a hit; in the whole collection about 1.8% have one here.

SMILES | M5 PAM | M5 antag | CHRM4 PAM | CHRM4 antagonist | CHRM5 agonist | M4 ag
CC(C)C[C@H]1CN([C@@H](Cc2ccccc2)CN2CCC[C@H]2CN2C(=O)C(=O)NC[C@@H]2Cc2ccc(O)cc2)C(=O)C(=O)N1CC1CCCCCC1 | -3 | 4 | 2 | -1 | -3 | 1
C[C@@H](NCCCn1ccc(NC(=O)OCc2ccccc2)nc1=O)c1cccc2ccccc12 | -5 | 5 | 1 | -12 | -2 | 4
Nc1nc(N(Cc2ccccc2)Cc2ccccc2)nc(C(F)(F)F)n1 | -15 | 8 | -5 | 0 | -7 | -1
CSc1cccc(NC(=S)N(CCN(C)C)C(C)c2ccncc2)c1 (stereo not given) | 0 | 7 | 3 | 7 | 2 | 4
Cc1ccc(Cl)cc1N1CCN(C(=O)c2ccc3c(c2)CCN3S(C)(=O)=O)CC1 | 5 | -8 | 0 | -9 | -5 | 9
Cc1nc(C)c(C(=O)OCC(=O)NCc2ccccc2Cl)s1 | -1 | 7 | 4 | -15 | 1 | 1
OC1(c2cccs2)CN(c2ccc(Cl)cc2)C2=[N+]1CCCS2 (stereo not given) | 3 | 11 | 2 | -1 | -5 | 1
CN(Cc1ccccc1)C(=O)c1ccc(NC(=O)Cc2ccc([N+](=O)[O-])cc2)cc1 | 14 | 2 | -3 | 1 | 26* | 13
Cc1ccc(/C=C/S(=O)(=O)NCC(=O)OCC(=O)N2CC(=O)Nc3ccccc32)cc1 | -3 | 9 | -7 | 8 | -2 | 1
O=C(COC(=O)c1cc(S(=O)(=O)N2CCOCC2)ccc1F)Nc1cc([N+](=O)[O-])ccc1F | -3 | 10 | -3 | -18 | 3 | 15
N[C@@]12CCc3nonc3[C@]1(O)CC(c1ccccc1)=[N+]2[O-] | 10 | 0 | 26* | 1 | 1 | 1
CC(=O)Nc1ccc(OCC(O)Cn2c3ccccc3c3ccccc32)cc1 (stereo not given) | 0 | -2 | 16 | 0 | 3 | 11
O=C(CC[C@H]1O[C@@H](n2ccc(=O)[nH]c2=O)[C@H](O)[C@@H]1O)NCc1cccc2ccccc12 | 10 | 8 | 21* | -8 | -1 | 1
CCN(CC)S(=O)(=O)c1ccc(-n2cnc3cc(C)c(C)cc32)nc1 | -8 | 17 | 0 | 0 | 0 | 1
O=C(c1ccccc1)N1CCN=C1SCc1ccc([N+](=O)[O-])cc1 | -9 | 4 | -16 | 29* | -6 | 0
Nc1[nH]n2c(=O)c3c(nc2c1N=Nc1ccccc1)CCCC3 | 8 | 21 | 30* | 10 | -4 | 1
COC(=O)c1[nH]c2c(c1C)C(=O)CC(c1cccs1)C2 (stereo not given) | 0 | 5 | 30* | 12 | -7 | 10
CCCCC(CC(O)COCCC)c1n[nH]c(=S)n1-c1ccccc1 (stereo not given) | -4 | -3 | 10 | -3 | 1 | 8
Cn1c(SCc2nc3ccccc3[nH]2)nnc1-c1cnccn1 | 19* | 3 | -5 | 0 | -2 | 2
COc1ccc(CCNCc2ccc(-c3ccccc3)cc2)cc1OC | 6 | -7 | -11 | 7 | 9 | 34*
O=C(Nc1ccccc1)c1ccc(CN2CCC(Cc3ccccc3)CC2)cc1 | -13 | 10 | -16 | 32* | -8 | 2
CCN(CC#CCC(O)(c1ccccc1)C1CCCC1)C(C)C (stereo not given) | -15 | 83* | -14 | 92* | -11 | 2
NC(c1csc(Nc2ccccn2)n1)C1CCCCC1 (stereo not given) | -2 | 3 | 3 | -10 | 4 | 11
COc1ccc(S(=O)(=O)N2CCCCC2)cc1NC(=O)c1c(F)cccc1Cl | -4 | 9 | 2 | -8 | -3 | 1
C=C1C(=O)OCC2C(C(=O)O)=CC3C(C)C(C)=CC123 (stereo not given) | -3 | -3 | 3 | -14 | 0 | 0
O=C(Nc1ccccc1C(=O)O)c1cc(S(=O)(=O)Nc2ccccc2)ccc1Cl | 12 | -4 | 16* | -9 | 5 | -2
CC1COc2ccccc2N1S(=O)(=O)c1cc(Cl)ccc1Cl (stereo not given) | -2 | -4 | -6 | -10 | -9 | -1

High-throughput results as filed in PubChem.
